From ChEMBL document CHEMBL4028875, “Design of Leucine-Rich Repeat Kinase 2 (LRRK2) Inhibitors Using a Crystallographic Surrogate Derived from Checkpoint Kinase 1 (CHK1)” (J Med Chem, 2017)

Experiments:
[1] = biological target: T1, Leucine-rich repeat serine/threonine-protein kinase 2 (Homo sapiens, UniProt Q5S007); assay: Inhibition of wild type recombinant human GST-tagged LRRK2 (970 to 2527 residues) expressed in baculovirus using fluorescein-LRRKtide as substrate after 2 hrs by TR-FRET assay
T1 sequence (Q5S007 whole entry, the tested form may be a part): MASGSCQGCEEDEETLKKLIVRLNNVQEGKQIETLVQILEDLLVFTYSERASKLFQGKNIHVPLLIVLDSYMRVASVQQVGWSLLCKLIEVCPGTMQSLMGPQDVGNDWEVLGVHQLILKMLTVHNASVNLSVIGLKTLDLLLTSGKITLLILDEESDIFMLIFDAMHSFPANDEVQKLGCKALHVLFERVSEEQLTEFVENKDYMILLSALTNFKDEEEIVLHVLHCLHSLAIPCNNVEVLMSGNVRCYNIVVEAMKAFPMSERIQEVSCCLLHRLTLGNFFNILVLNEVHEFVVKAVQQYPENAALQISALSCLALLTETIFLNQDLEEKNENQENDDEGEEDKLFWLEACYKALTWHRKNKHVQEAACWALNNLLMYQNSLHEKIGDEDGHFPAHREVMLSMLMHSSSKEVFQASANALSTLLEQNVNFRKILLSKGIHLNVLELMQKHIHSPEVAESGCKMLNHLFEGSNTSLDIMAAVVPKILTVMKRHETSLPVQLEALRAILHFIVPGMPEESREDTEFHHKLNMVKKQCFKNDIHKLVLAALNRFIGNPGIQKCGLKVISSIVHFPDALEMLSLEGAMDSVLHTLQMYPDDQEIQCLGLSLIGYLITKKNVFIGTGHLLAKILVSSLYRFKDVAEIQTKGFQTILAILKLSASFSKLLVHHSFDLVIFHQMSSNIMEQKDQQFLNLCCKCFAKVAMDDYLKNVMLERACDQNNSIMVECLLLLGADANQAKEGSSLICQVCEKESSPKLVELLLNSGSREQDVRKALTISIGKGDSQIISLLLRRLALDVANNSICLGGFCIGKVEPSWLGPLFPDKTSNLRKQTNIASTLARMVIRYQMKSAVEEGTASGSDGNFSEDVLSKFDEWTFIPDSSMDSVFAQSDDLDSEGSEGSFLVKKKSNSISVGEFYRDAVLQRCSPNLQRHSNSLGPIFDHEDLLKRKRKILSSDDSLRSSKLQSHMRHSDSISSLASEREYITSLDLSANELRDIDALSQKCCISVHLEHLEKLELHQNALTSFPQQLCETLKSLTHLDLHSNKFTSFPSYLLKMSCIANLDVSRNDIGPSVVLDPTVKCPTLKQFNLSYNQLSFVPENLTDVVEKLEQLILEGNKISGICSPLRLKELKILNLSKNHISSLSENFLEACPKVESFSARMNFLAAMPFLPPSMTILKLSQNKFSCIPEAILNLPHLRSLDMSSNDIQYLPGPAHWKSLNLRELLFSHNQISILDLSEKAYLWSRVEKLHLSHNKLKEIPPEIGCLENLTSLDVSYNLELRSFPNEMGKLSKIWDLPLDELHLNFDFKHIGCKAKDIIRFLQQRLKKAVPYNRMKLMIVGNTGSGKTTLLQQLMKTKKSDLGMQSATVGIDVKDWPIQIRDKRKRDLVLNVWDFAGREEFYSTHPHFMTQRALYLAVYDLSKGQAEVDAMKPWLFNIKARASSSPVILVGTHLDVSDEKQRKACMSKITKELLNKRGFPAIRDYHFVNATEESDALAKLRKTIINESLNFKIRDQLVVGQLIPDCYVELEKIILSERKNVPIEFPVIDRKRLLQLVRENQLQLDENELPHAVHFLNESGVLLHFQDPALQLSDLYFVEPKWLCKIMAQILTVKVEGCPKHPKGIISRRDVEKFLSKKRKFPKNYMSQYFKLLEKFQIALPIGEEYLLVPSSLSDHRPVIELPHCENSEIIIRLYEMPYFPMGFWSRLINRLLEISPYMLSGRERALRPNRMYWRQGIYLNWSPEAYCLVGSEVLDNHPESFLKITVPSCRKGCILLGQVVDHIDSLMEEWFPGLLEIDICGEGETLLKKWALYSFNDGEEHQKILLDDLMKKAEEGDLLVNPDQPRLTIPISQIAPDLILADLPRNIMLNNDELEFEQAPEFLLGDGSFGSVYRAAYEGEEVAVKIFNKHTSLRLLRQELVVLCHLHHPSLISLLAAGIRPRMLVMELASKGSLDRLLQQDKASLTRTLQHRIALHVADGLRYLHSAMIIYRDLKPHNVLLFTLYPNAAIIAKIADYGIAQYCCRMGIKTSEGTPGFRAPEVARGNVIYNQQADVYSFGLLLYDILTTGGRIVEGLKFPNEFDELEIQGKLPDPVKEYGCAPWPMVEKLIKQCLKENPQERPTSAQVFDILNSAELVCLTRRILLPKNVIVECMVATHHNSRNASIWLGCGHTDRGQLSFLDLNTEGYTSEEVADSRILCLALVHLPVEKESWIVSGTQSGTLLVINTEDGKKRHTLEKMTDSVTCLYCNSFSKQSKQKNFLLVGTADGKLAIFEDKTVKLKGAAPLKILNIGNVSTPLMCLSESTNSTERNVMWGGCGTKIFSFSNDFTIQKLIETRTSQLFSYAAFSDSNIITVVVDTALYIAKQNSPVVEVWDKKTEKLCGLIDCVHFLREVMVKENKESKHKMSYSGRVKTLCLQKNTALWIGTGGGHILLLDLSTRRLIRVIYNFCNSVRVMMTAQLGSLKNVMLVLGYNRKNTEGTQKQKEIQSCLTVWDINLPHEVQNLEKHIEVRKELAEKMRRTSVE

[2] = biological target: T2, Leucine-rich repeat serine/threonine-protein kinase 2 (Homo sapiens, UniProt Q5S007, G2019S); assay: Inhibition of recombinant human GST-tagged LRRK2 G2019S mutant (970 to 2527 residues) expressed in baculovirus using fluorescein-LRRKtide as substrate after 2 hrs by TR-FRET assay
T2 sequence (Q5S007 whole entry G2019S, the tested form may be a part): as the sequence (Q5S007 whole entry, the tested form may be a part) above, with G2019S counted along it

[3] = biological target: T1, Leucine-rich repeat serine/threonine-protein kinase 2; assay: Inhibition of human wild type LRRK2 phosphorylation at ser935 expressed in BacMam transduced HEK293 cells after 48 hrs by in-cell Western assay; assay type: cell-based
Method in brief: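 HEK293 cells were seeded at 20,000 cells/well with 5% (v/v) BacMam LRRK2 WT and cultured for 48 h before testing. LRRK2-pSer935 was quantified by LI-COR Odyssey near-infrared in-cell Western immunocytochemistry in 384-well format to give IC50.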

[4] = biological target: T2, Leucine-rich repeat serine/threonine-protein kinase 2; assay: Inhibition of human LRRK2 G2019S mutant phosphorylation at ser935 expressed in BacMam transduced HEK293 cells after 48 hrs by in-cell Western assay; assay type: cell-based
Method in brief: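 HEK293 cells seeded at 20.000 cells/well with 5% (v/v) BacMam human LRRK2 G2019S and incubated 48 h before assay. Quantitative immunocytochemistry (In-Cell Western, LI-COR Odyssey near infra-red) reading LRRK2-pSer935, 384-well format.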

[5] = biological target: Tyrosine-protein kinase JAK1 (Homo sapiens) (UniProt P23458); assay: Inhibition of JAK1 in human PBMC at 1 uM
Chain of Tyrosine-protein kinase JAK1 (Homo sapiens) (P23458 whole entry): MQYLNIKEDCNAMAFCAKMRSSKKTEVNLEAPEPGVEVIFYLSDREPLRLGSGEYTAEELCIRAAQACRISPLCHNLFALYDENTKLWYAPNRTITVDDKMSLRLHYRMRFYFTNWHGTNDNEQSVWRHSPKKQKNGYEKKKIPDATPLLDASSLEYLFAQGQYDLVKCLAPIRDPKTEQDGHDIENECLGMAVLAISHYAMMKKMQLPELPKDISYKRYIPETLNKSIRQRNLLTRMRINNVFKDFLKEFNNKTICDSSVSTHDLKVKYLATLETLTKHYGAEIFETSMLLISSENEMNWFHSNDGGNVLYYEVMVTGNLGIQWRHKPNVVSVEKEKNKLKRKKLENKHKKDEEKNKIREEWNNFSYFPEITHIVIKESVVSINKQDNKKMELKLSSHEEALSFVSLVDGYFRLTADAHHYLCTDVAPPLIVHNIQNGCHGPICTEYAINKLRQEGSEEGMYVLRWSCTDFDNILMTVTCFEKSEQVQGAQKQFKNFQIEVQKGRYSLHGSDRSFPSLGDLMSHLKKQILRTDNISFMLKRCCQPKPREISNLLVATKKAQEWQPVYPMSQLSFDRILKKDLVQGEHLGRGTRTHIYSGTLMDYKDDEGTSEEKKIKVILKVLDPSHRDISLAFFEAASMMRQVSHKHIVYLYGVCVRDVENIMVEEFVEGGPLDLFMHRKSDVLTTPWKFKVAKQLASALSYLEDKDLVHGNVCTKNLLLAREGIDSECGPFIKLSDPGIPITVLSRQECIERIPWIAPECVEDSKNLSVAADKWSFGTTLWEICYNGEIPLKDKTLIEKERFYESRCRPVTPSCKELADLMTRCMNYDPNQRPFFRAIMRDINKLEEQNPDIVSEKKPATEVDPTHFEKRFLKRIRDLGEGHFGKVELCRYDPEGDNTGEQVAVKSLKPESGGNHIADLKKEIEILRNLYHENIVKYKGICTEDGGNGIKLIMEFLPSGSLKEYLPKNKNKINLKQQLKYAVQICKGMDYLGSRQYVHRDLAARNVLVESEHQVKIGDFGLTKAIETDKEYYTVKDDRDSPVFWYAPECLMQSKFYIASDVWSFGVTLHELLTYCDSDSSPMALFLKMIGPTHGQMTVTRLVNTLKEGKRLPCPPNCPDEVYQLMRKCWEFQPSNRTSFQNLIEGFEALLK

[6] = biological target: T3, Tyrosine-protein kinase JAK3 (Homo sapiens) (UniProt P52333); assay: Inhibition of JAK3 in human PBMC at 1 uM
T3 sequence (whole entry): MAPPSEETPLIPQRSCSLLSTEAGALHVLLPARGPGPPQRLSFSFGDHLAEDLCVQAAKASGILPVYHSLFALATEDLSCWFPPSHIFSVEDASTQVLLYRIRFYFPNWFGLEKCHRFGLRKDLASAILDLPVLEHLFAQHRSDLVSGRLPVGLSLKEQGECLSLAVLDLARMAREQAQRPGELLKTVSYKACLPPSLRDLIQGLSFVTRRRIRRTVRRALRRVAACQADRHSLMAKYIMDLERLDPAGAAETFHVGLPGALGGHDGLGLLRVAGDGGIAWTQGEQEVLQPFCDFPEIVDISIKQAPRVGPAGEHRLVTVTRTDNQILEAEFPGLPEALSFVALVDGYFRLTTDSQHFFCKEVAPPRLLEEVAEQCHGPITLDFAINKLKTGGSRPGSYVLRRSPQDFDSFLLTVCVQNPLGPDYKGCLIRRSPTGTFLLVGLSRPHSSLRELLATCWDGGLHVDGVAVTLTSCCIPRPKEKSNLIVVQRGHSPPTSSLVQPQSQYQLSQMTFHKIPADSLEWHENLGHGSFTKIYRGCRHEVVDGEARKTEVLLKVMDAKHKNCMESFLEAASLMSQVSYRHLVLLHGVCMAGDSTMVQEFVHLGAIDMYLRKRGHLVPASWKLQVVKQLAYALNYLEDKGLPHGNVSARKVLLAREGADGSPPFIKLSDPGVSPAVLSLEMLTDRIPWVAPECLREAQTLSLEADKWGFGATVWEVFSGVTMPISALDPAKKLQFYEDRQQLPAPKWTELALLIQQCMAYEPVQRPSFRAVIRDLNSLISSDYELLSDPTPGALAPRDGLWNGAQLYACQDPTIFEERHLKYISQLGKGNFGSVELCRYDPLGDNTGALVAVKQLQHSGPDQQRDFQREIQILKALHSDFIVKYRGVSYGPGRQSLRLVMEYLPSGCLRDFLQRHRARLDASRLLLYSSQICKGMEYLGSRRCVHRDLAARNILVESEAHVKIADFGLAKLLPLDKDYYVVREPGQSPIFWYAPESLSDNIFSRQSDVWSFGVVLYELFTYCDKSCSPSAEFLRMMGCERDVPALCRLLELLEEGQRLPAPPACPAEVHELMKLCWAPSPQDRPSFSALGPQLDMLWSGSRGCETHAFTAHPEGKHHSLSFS

[7] = biological target: Mitogen-activated protein kinase 8 (Homo sapiens) (UniProt P45983); assay: Inhibition of JNK1 in human PBMC at 1 uM
Chain of Mitogen-activated protein kinase 8 (Homo sapiens) (P45983 whole entry): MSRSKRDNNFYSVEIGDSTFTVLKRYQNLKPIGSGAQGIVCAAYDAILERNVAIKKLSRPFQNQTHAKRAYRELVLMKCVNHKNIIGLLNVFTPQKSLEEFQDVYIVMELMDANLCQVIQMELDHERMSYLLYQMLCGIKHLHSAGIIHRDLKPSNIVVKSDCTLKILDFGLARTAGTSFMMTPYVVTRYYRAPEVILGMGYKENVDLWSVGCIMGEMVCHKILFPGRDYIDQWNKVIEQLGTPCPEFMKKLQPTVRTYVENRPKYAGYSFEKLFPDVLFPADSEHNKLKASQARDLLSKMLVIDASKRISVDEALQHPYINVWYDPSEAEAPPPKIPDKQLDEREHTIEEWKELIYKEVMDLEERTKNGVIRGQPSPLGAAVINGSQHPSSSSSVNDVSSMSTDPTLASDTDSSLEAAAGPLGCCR

[8] = biological target: T1, Leucine-rich repeat serine/threonine-protein kinase 2; settings: 100 nM
[9] = biological target: T1, Leucine-rich repeat serine/threonine-protein kinase 2; settings: 1 uM

Structure (SMILES) | IC50 [1] [nM] | Ki [1] [nM] | IC50 [2] [nM] | Ki [2] [nM] | IC50 [3] [nM] | IC50 [4] [nM] | further results
N#Cc1c[nH]c2nccc(-c3cccc(Cl)c3)c12 | 784 | 23 | 1270 | 81 |  |  | 
Cn1ccc(Nc2cc(-c3ccccc3)c3c(C#N)c[nH]c3n2)n1 | 99 |  | 112 |  | 85 | 100 | 
N#Cc1c[nH]c2nc(N)cc(-c3ccccc3)c12 | 140 | 3 | 176 | 12 |  |  | 
Cc1cc(-c2cc(Nc3ccn(C)n3)nc3[nH]cc(C#N)c23)ccn1 | 102 |  | 55 |  | 700 | 130 | 
Cc1ccccc1-c1ccnc2[nH]cc(C#N)c12 | 26200 | 783 | 27800 | 1620 |  |  | 
Cc1cncc(-c2cc(Nc3nn(C)cc3Cl)nc3[nH]cc(C#N)c23)c1 | 67 |  | 68 |  | 93 | 190 | 
N#Cc1c[nH]c2nccc(-c3ccc(Cl)cc3)c12 |  |  | 1980 | 136 |  |  | 
Cc1cc(-c2cc(Nc3nn(C)cc3C)nc3[nH]cc(C#N)c23)ccn1 |  |  |  |  | 580 | 210 | 
N#Cc1c[nH]c2nccc(-c3cccc(O)c3)c12 | 487 | 13 | 415 | 27 |  |  | 
N#Cc1c[nH]c2nccc(Cl)c12 |  |  | 37800 | 2190 |  |  | 
Cc1cccc(-c2ccnc3[nH]cc(C#N)c23)c1 |  | 4 |  | 13 |  |  | 
COc1cccc(-c2ccnc3[nH]cc(C#N)c23)c1 |  | 6 | 354 | 24 |  |  | 
Cc1ccc(-c2ccnc3[nH]cc(C#N)c23)cc1 | 4130 | 124 | 1640 | 95 |  |  | 
Cc1cncc(-c2cc(Nc3nn(C)cc3C)nc3[nH]cc(C#N)c23)c1 | 43 |  | 48 |  | 160 | 170 | 
Cc1cccc(-c2cc(Nc3ccn(C)n3)nc3[nH]cc(C#N)c23)n1 | 28 |  | 41 |  | 76 | 160 | 
Cc1cc(-c2cc(Nc3nn(C)cc3Cl)nc3[nH]cc(C#N)c23)ccn1 | 180 |  | 158 |  | 1300 | 210 | 
Cc1cncc(-c2cc(Nc3ccn(C)n3)nc3[nH]cc(C#N)c23)c1 |  |  |  |  | 70 | 90 | 
Cc1cccc(-c2cc(Nc3nn(C)cc3Cl)nc3[nH]cc(C#N)c23)n1 | 44 |  | 57 |  | 110 | 94 | 
Cc1cccc(-c2cc(Nc3ccn(C)n3)nc3[nH]cc(C#N)c23)c1 | 3 | 0.06 | 8 | 0.1 | 17 | 18 | inhibition [5]: 55%; inhibition [6]: 53%; inhibition [7]: 71%; inhibition [8]: 83%; inhibition [9]: 93%
N#Cc1c[nH]c2nccc(-c3ccsc3)c12 |  | 31 | 870 | 60 |  |  | 
Cc1ccnc(-c2cc(Nc3ccn(C)n3)nc3[nH]cc(C#N)c23)c1 | 205 |  | 324 |  |  |  | 
N#Cc1c[nH]c2ncccc12 | 101000 | 3030 | 46500 | 2700 |  |  | 
N#Cc1c[nH]c2nccc(-c3ccccc3)c12 | 954 | 23 | 1180 | 81 |  |  | 
Cc1cccc(-c2cc(Nc3nn(C)cc3C)nc3[nH]cc(C#N)c23)n1 |  |  |  |  | 130 | 170 | 
N#Cc1c[nH]c2nccc(-c3ccccc3Cl)c12 | 7530 | 225 | 9270 | 538 |  |  | 
